Assay results reported in ChEMBL document CHEMBL1255483, “Intra- and extracellular activities of dicloxacillin against Staphylococcus aureus in vivo and in vitro” (Antimicrob Agents Chemother, 2010).
Converted amounts (≈) assume the structure as drawn. The source made the active and inactive calls. No cut-off for these calls is given here.

How the values were obtained:
[1] = fT>MIC in Staphylococcus aureus E19977 infected NMRI mouse at 120 mg/kg administered every 3 hrs; type: functional
Summary of the method: (§1)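 Calculated percentage of 24 h at steady state that free plasma DCX exceeds the strain MIC (microdilution, pH 7.4). Concentrations were simulated from single subcutaneous dose plasma curves in NMRI mice (S. lutea bioassay), adjusted with a square-root model of concentration-dependent free fraction from ultrafiltration. The regimen was dosed subcutaneously in mice infected intraperitoneally with 10^7.4 CFU, and peritoneal CFU were read after 24 h of therapy.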

Staphylococcus aureus [2] = experiment: Antimicrobial activity against Staphylococcus aureus E19977 infected in human THP-1 cells after 24 hrs; type: functional, organism-based; conditions: E19977, THP-1, 24 h
Summary of the method: (§2)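 Human THP-1 macrophages were infected with opsonized S. aureus at 4 bacteria per macrophage for 45 min. Non-phagocytized bacteria were removed by washing and a brief incubation in PBS with gentamicin 50 mg/liter. Cells were then incubated up to 24 h with DCX over a wide range of extracellular concentrations. The read-out was Δlog CFU per mg cell protein versus time zero (n = 3), with sigmoidal fitting and Cstatic by interpolation.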

Staphylococcus aureus [3] = experiment: Bacteriostatic activity against Staphylococcus aureus ATCC 25923 infected in human THP-1 cells at MIC after 24 hrs; type: functional, organism-based; summary of the method: as §2
Staphylococcus aureus [4] = experiment: Antimicrobial activity against Staphylococcus aureus ATCC 25923 after 24 hrs; type: functional, organism-based; conditions: ATCC 25923, 24 h
Summary of the method: (§3)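 Extracellular broth time- and concentration-kill test. The inoculum was ~10⁶ CFU/ml, exposed to a wide range of DCX concentrations, with CFU counted after 5 and 24 h. The read-out was Δlog CFU/ml versus time zero (mean ± SD, n = 3). A sigmoidal fit with slope 1 gave Emax and EC50. Cstatic was read by graphical interpolation as the concentration giving no change from the inoculum.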

Staphylococcus aureus [5] = experiment: Bactericidal activity against Staphylococcus aureus ATCC 25923 assessed as log reduction in bacterial count at 100 times MIC after 5 hrs by time-kill assay; type: functional
Summary of the method: (§4)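 Broth time-kill: MSSA at 10⁶ CFU/ml exposed to a wide range of dicloxacillin concentrations. CFU counted after 5 and 24 h and expressed as change in log₁₀ CFU/ml from time zero. Multiples refer to the MIC by CLSI microdilution at pH 7.4. n = 3.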

[6] = Ratio of fAUC (24 hrs) in NMRI mouse at 160 mg/kg administered every 3 hrs to MIC for Staphylococcus aureus E19977; type: functional
Summary of the method: (§5)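 Free-drug AUC24/MIC was modelled for repeated subcutaneous regimens. Single-dose NMRI plasma concentration-time curves were combined with the best-fitting square-root expression for the concentration-dependent free fraction. The result was divided by the E19977 MIC.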

Staphylococcus aureus [7] = experiment: Bactericidal activity against Staphylococcus aureus ATCC 25923 assessed as log reduction in bacterial count at 100 times MIC after 24 hrs by time-kill assay; type: functional; summary of the method: as §4
[8] = Ratio of fAUC (24 hrs) in NMRI mouse at 340 mg/kg administered every 24 hrs to MIC for Staphylococcus aureus E19977
Staphylococcus aureus [9] = experiment: Bacteriostatic activity against Staphylococcus aureus E19977 after 24 hrs; type: functional; summary of the method: as §3
[10] = Ratio of fCmax in NMRI mouse at 200 mg/kg administered every 6 hrs to MIC for Staphylococcus aureus E19977; type: functional
Summary of the method: (§6)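 Free Cmax/MIC was modelled, not measured. Single-dose subcutaneous plasma curves from NMRI mice were projected to the multiple-dose regimens. Free fraction came from a square-root fit of unbound fraction versus total concentration. Binding was measured by ultrafiltration of mouse plasma spiked with 10–400 mg/liter and held 1 h at 37°C. MIC was for strain E19977.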

[11] = Half-life in NMRI mouse at 120 mg/kg, sc; type: ADME, organism-based; design: dose 120 mg/kg, route subcutaneous; conditions: in vivo
Summary of the method: (§7)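 Single subcutaneous DCX doses given to NMRI mice. Blood was collected into EDTA tubes, and plasma drug was assayed by microbiological bioassay with S. lutea ATCC 9391 (detection limit 1.5 mg/liter, linear to 100 mg/liter). Values came from noncompartmental analysis. Terminal half-life was fitted monoexponentially to the last four time points. AUC24 combined the trapezoidal rule over mean points with exact integration of the fitted curve extrapolated to 24 h.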

Staphylococcus aureus [12] = experiment: Bactericidal activity against Staphylococcus aureus ATCC 25923 infected in human THP1 cells assessed as log reduction in bacterial count at 10 times MIC after 24 hrs by time-kill assay; type: functional, THP-1
Summary of the method: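 Intracellular model in THP-1 macrophages: opsonized S. aureus was added at 4 bacteria per macrophage for 45 min. Non-phagocytized bacteria were removed by washing and brief PBS incubation with gentamicin (50 mg/liter). Cells were then incubated up to 24 h with a wide range of extracellular dicloxacillin concentrations. Result is change in log₁₀ CFU per mg cell protein from time zero. n = 3.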

Staphylococcus aureus [13] = experiment: Antimicrobial activity against Staphylococcus aureus ATCC 25923 by broth microdilution method at pH 5.4
[14] = AUC (24 hrs) in NMRI mouse at 1200 mg/kg, sc; type: ADME, organism-based; design: time < 24 hr, dose 1200 mg/kg, route subcutaneous; conditions: plasma
[15] = Ratio of fCmax in NMRI mouse at 120 mg/kg administered every 6 hrs to MIC for Staphylococcus aureus E19977; type: functional; summary of the method: as §6
Staphylococcus aureus [16] = experiment: Bacteriostatic activity against Staphylococcus aureus ATCC 25923 infected in human THP-1 cells at 100 times MIC after 5 hrs; type: functional, organism-based; summary of the method: as §2
Mus musculus = species on record: Mus musculus; experiment: Protein binding in NMRI mouse at 30 mg/l by ultrafiltration; type: ADME, organism-based; conditions: in vivo
Summary of the method: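 Plasma binding was measured by ultrafiltration. EDTA blood from healthy mice, or from NMRI mice infected intraperitoneally for 6 h with E19977, was spiked with DCX at 10–400 mg/liter, with PBS controls. Samples were held 1 h at 37°C, then centrifuged through 30-kDa filters at 3,000 × g for 8 min at 37°C. Total and filtrate drug were measured by S. lutea bioassay.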

[17] = Ratio of fAUC (24 hrs) in NMRI mouse at 120 mg/kg administered every 3 hrs to MIC for Staphylococcus aureus E19977; type: functional; summary of the method: as §5
Staphylococcus aureus [18] = experiment: Antimicrobial activity against Staphylococcus aureus ATCC 25923 infected in human THP-1 cells after 24 hrs; type: functional, organism-based; conditions: ATCC 25923, THP-1, 24 h; summary of the method: as §2
[19] = Ratio of fCmax in NMRI mouse at 340 mg/kg administered every 24 hrs to MIC for Staphylococcus aureus E19977
Staphylococcus aureus [20] = experiment: Bactericidal activity against Staphylococcus aureus E19977 assessed as log change in bacterial count after 24 hrs; type: functional; summary of the method: as §3
[21] = AUC (24 hrs) in NMRI mouse at 60 mg/kg, sc; type: ADME, organism-based; design: time < 24 hr, dose 60 mg/kg, route subcutaneous; conditions: plasma; summary of the method: as §7
[22] = Ratio of fCmax in NMRI mouse at 76 mg/kg administered every 2 hrs to MIC for Staphylococcus aureus E19977; type: functional; summary of the method: as §6
[23] = fT>MIC in Staphylococcus aureus E19977 infected NMRI mouse at 300 mg/kg administered every 12 hrs; type: functional; summary of the method: as §1
[24] = fT>MIC in Staphylococcus aureus E19977 infected NMRI mouse at 120 mg/kg administered every 24 hrs; type: functional; summary of the method: as §1
[25] = Ratio of fCmax in NMRI mouse at 240 mg/kg administered every 6 hrs to MIC for Staphylococcus aureus E19977; type: functional; summary of the method: as §6

Cc1onc(-c2c(Cl)cccc2Cl)c1C(=O)N[C@@H]1C(=O)N2[C@@H]1SC(C)(C)[C@@H]2C(=O)O [DICLOXACILLIN]
fT>MIC [1]: 75.56% | EC50 (Staphylococcus aureus [2]): 0.31 µg/mL (≈ 0.659 µM) | Activity (Staphylococcus aureus [3]): Active | EC50 (Staphylococcus aureus [4]): 0.06 µg/mL (≈ 0.128 µM) | FC (Staphylococcus aureus [5]): <1 | fAUC/MIC [6]: 556.4 h | FC (Staphylococcus aureus [7]): 3 | fAUC/MIC [8]: 259.37 h | Activity (Staphylococcus aureus [9]): 0.43 mg/L | Ratio [10]: 101.92 | half-life [11]: 22 min | FC (Staphylococcus aureus [12]): <1 | MIC (Staphylococcus aureus [13]): 0.031 µg/mL (≈ 0.0659 µM) | AUC at 24 h [14]: 190 µg·h/mL | Ratio [15]: 61.6 | Activity (Staphylococcus aureus [16]): Active | Activity (Mus musculus): 91.5% | fAUC/MIC [17]: 350.73 h | EC50 (Staphylococcus aureus [18]): 0.04 µg/mL (≈ 0.085 µM) | Ratio [19]: 233.35 | Emax (Staphylococcus aureus [20]): -3.81 deltalog10CFU/ml | AUC at 24 h [21]: 70.4 µg·h/mL | Ratio [22]: 28.18 | fT>MIC [23]: 35.28% | fT>MIC [24]: 9.44% | Ratio [25]: 136.18
